# Screens from PubChem.
# Many of the other results were omitted from the sample, so hits are more common in it than they were.
# INS-1E rescue: INS-1E beta cell protection from cytokine death. INS-1E cytokine-induced death, ATP luminescence, 48 h; normalised: neutral wells 0, positive control 100. protection from cytokine-induced ATP loss, % at 10 µM. 20,000 compounds, 0.1% hits. AID 488910;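 active means mean replicate protection from cytokine-induced ATP loss at least 50% and at least 75% of replicates each reaching 50%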
#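 Assay system – rat INS-1E insulinoma cell line · Quantity – 8000 cells per well · Buffer or medium – RPMI without phenol red, 5% FBS · Schedule – 48 h co-treatment, 10 min post-lysis read · Technique – luminescent ATP assay (CellTiter-Glo)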
# T cruzi intra: intracellular Trypanosoma cruzi inhibition; activity score (inhibition), % at 5.01 µM; intracellular Trypanosoma cruzi in host cells, plate reader; AID 651903; 22,000 compounds, 4.9% hits; in the data active means activity score above about 55%;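 further: parasites and compound incubated about four days before reading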
# A1 apoptosis 2: compounds inhibiting A1, read as caspase activation. caspase activation, % (test concentration not listed). AID 2465. MEF A1-2A-BIM cells, caspase-Glo luminescence, 3 h; percent of clofoctol response, DMSO zero. 24,000 tested, under 10 active; in the data active means caspase activation above about 5.9%
#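 Material: mouse embryonic fibroblasts co-expressing A1 and BIM (A1-2A-BIM), primed for A1 dependence / Quantity: 2500 cells/well / Buffer or medium: RPMI-1640 growth medium with 10% FBS / Doses: 50 nL compound per well, pinned / Schedule: 3 h compound exposure at 37 °C / Signal: Caspase-Glo luminescence (DEVD substrate) / Measure: Caspase-3/7 activation, seen as rise in luminescence signal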
# Numbers stand for hits; - = inactive; ? = inconclusive; . = no result given.
SMILES,INS-1E rescue,T cruzi intra,A1 apoptosis 2
COc1ccc(NC(=O)Nc2ccc3c(c2)CC(=O)N([C@@H](C)CO)C[C@H](C)[C@@H](CN(C)Cc2ccc(Oc4ccccc4)cc2)O3)cc1,-,62,-
O=C(NO)c1ccc(C(=O)N/N=C/c2cccc(O)c2)cc1,-,-,-
CC(C)NC(=O)Nc1cccc2c1O[C@H](CN(C)Cc1ccc(C(=O)Nc3ccccc3N)cc1)[C@H](C)CN([C@@H](C)CO)C2=O,-,-,-
C[C@H](CO)N1C[C@H](C)[C@H](CN(C)Cc2ccncc2)Oc2c(NC(=O)c3nc4ccccc4s3)cccc2C1=O,-,-,.
C[C@H](CO)N1C[C@H](C)[C@@H](CN(C)CC2CCCCC2)Oc2c(NS(=O)(=O)c3cn(C)cn3)cccc2C1=O,-,-,.
C[C@@H]1CN([C@@H](C)CO)C(=O)Cc2cc(NC(=O)Nc3ccc4c(c3)OCO4)ccc2O[C@@H]1CN(C)Cc1ccc(Cl)c(Cl)c1,-,-,.
C[C@@H]1CCCCO[C@H](CN(C)Cc2ccc(C(F)(F)F)cc2)[C@@H](C)CN([C@H](C)CO)C(=O)c2cc(NS(=O)(=O)c3ccc(Cl)cc3)ccc2O1,-,69,-
COc1ccc([C@@H]2C=C(C(=O)O)O[C@H](OCc3ccc(CO)cc3)C2)cc1,.,.,-
O=C(CCCCCC(=O)N/N=C/c1c(F)c(F)c(F)c(F)c1F)NO,.,.,-
C[C@@H]1CN([C@@H](C)CO)C(=O)c2cccc(NC(=O)CCCCCC(=O)Nc3ccccc3N)c2O[C@@H]1CN(C)Cc1ccc(Oc2ccccc2)cc1,-,59.0,.
C[C@H]1CN([C@@H](C)CO)C(=O)c2cc(NC(=O)Nc3ccccc3)ccc2O[C@H]1CN(C)Cc1ccc2c(c1)OCO2,.,52,.
C[C@@H]1CN([C@H](C)CO)C(=O)c2cccc(NC(=O)Nc3ccc(C(F)(F)F)cc3)c2O[C@@H]1CN(C)C(=O)Nc1ccc(C(F)(F)F)cc1,-,75,-
C[C@@H]1CCCCO[C@@H](CN(C)C(=O)Nc2ccc(C(F)(F)F)cc2)[C@@H](C)CN([C@H](C)CO)C(=O)c2cc(NS(=O)(=O)c3cccs3)ccc2O1,-,57,-
Cc1ccccc1/C=N/NC(=O)CCCCCCC(=O)O,-,-,-
COc1ccc(NC(=O)Nc2cccc3c2O[C@H](CN(C)C(=O)Nc2ccc(C(F)(F)F)cc2)[C@H](C)CN([C@H](C)CO)C3=O)cc1,-,-,-
C[C@@H]1CN([C@@H](C)CO)C(=O)Cc2cc(NC(=O)Nc3ccccc3)ccc2O[C@@H]1CN(C)Cc1ccc(Cl)c(Cl)c1,-,68.3,.
C[C@H]1CN([C@@H](C)CO)C(=O)Cc2cc(NC(=O)Cc3cn(C)c4ccccc34)ccc2O[C@@H]1CN(C)Cc1ccc(Cl)c(Cl)c1,.,.,-
Cc1ccc(S(=O)(=O)N(C)C[C@@H]2Oc3c(NS(=O)(=O)c4ccc(Cl)cc4)cccc3C(=O)N([C@H](C)CO)C[C@H]2C)cc1,-,-,-
C[C@H](CO)N1C[C@H](C)[C@@H](CN(C)Cc2ccc(-c3ccccc3)cc2)Oc2c(NC(=O)c3ccc(-c4nccs4)cc3)cccc2C1=O,-,81,.
C[C@H](CO)N1C[C@H](C)[C@H](CN(C)Cc2ccc(Oc3ccccc3)cc2)Oc2ccc(NC(=O)Nc3cccc4ccccc34)cc2CC1=O,-,-,.
COc1ccc(CN(C)C[C@H]2Oc3c(NC(=O)c4ccncc4)cccc3C(=O)N([C@@H](C)CO)C[C@@H]2C)cc1,-,82.5,-
C[C@H](CO)N1C[C@H](C)[C@@H](CN(C)S(=O)(=O)c2ccc(F)cc2)Oc2c(NC(=O)c3nc4ccccc4s3)cccc2C1=O,-,?,.
C[C@@H]1CN([C@@H](C)CO)C(=O)c2cc(NC(=O)Nc3ccc(C(F)(F)F)cc3)ccc2O[C@@H]1CN(C)C(=O)Nc1ccc(F)cc1,-,58,.
NC(=O)COc1ccc(/C=N/NC(=O)CCCCCCC(=O)NO)cc1,.,.,-
C[C@@H]1CN([C@@H](C)CO)C(=O)c2cccc(NC(=O)Nc3ccc(C(F)(F)F)cc3)c2O[C@@H]1CN(C)C(=O)Nc1cccc2ccccc12,-,-,-
SMILES,INS-1E rescue,T cruzi intra,A1 apoptosis 2
C[C@@H]1CCCCO[C@H](CN(C)Cc2ccc(C(=O)Nc3ccccc3N)cc2)[C@@H](C)CN([C@H](C)CO)C(=O)c2cc(NS(=O)(=O)c3cccs3)ccc2O1,-,-,-
COc1ccc(S(=O)(=O)Nc2ccc3c(c2)C(=O)N([C@@H](C)CO)C[C@@H](C)[C@H](CN(C)C(=O)NC2CCCCC2)O3)cc1,-,-,.
O=C(CCCCCC(=O)N/N=C/c1ccc(-n2ccnc2)cc1)NO,-,-,.
COc1ccc(/C=N/NC(=O)c2ccccn2)cc1Br,-,-,-
C[C@@H]1CN([C@H](C)CO)C(=O)c2cccc(NC(=O)c3ccc(-c4nccs4)cc3)c2O[C@@H]1CN(C)Cc1ccc(C(=O)Nc2ccccc2N)cc1,?,81,.
C[C@H]1CN([C@@H](C)CO)C(=O)c2cc(NC(=O)Nc3ccc(C(F)(F)F)cc3)ccc2O[C@H]1CN(C)Cc1ccc(C(F)(F)F)cc1,-,?,-
C[C@@H]1CN([C@@H](C)CO)C(=O)c2cc(NS(=O)(=O)c3ccc(F)cc3)ccc2O[C@@H]1CN(C)Cc1ccc(C(=O)Nc2ccccc2N)cc1,-,-,.
O=C(NO)c1ccc(C(=O)N/N=C/c2ccc3c(c2)CCO3)cc1,-,-,.
C[C@@H]1CN([C@@H](C)CO)C(=O)c2cccc(NC(=O)c3ccncc3)c2O[C@@H]1CN(C)Cc1ccc(-c2ccccc2)cc1,-,58,.
COc1ccc(CN(C)C[C@@H]2Oc3ccc(NS(=O)(=O)c4ccc(Cl)cc4)cc3CC(=O)N([C@@H](C)CO)C[C@@H]2C)cc1,-,-,-
C[C@@H]1CN([C@@H](C)CO)C(=O)c2cccc(NC(=O)Nc3ccc4c(c3)OCO4)c2O[C@@H]1CN(C)Cc1ccc(C(=O)O)cc1,-,-,.
COC(=O)CCCCCCC(=O)N/N=C\c1cccnc1Br,-,-,-
C[C@@H]1CN([C@H](C)CO)C(=O)c2cccc(NS(=O)(=O)c3ccc(Cl)cc3)c2O[C@H]1CN(C)Cc1ccc(-c2ccccc2)cc1,-,-,.
Cc1cccc(CN(C)C[C@@H]2Oc3ncc(-c4cccc(C(F)(F)F)c4)cc3C(=O)N([C@H](C)CO)C[C@@H]2C)c1,.,63,.
C/C=C\C=C/C1OC(O)(C(CC)C(=O)NC/C=C\C=C(\C)C(OC)C(C)C2OC(\C=C/C=C\C=C(\C)C(=O)c3c(O)cc[nH]c3=O)C(O)C2O)C(O)C(O)C1(C)C (stereo unspecified),.,.,-
C[C@@H]1CN([C@@H](C)CO)C(=O)c2cccc(NC(=O)Nc3ccc4c(c3)OCO4)c2O[C@@H]1CN(C)C(=O)Nc1ccc(C(F)(F)F)cc1,-,-,-
C[C@@H]1CN([C@@H](C)CO)C(=O)c2cccc(NC(=O)Nc3ccccc3)c2O[C@H]1CN(C)Cc1ccc(Oc2ccccc2)cc1,-,75.6,-
C[C@H]1CN([C@@H](C)CO)C(=O)c2cccc(NC(=O)Nc3ccc(F)cc3)c2O[C@@H]1CN(C)C(=O)Nc1ccc(C(F)(F)F)cc1,-,-,-
Cc1ccc(S(=O)(=O)Nc2cccc3c2O[C@H](CN(C)Cc2ccc(Oc4ccccc4)cc2)[C@@H](C)CN([C@@H](C)CO)C3=O)cc1,-,-,.
C[C@@H]1CN([C@@H](C)CO)C(=O)Cc2cc(NC(=O)Nc3ccc(C(F)(F)F)cc3)ccc2O[C@@H]1CN(C)S(=O)(=O)c1ccccc1,-,75,.
C[C@H](CO)N1C[C@H](C)[C@@H](CN(C)CC2CCCCC2)Oc2c(NC(=O)c3ccc(-c4nccs4)cc3)cccc2C1=O,-,-,.
COC(=O)CCCCCCC(=O)N/N=C/c1ccc[nH]1,-,-,.
